High-throughput results deposited in PubChem BioAssay by Johns Hopkins Ion Channel Center.
Shown are actives, neighbours in structure and some others; about 3.5% of the full set was active somewhere.
MrgX1 ag: human MrgX1 receptor agonism, primary screen | Q96LB2 | MrgX1-HEK293 cells, Fluo-4 calcium fluorescence, agonist mode; hits give high values | B-score at 10 µM | 310,000 tested, 0.44% active | AID 588627;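 active = calcium response B-score plate-corrected fluorescence ratio at least 3 library SD, with starting fluorescence B-score inside 5 SD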
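times = overnight plating, then 30 min 37 °C plus 30 min room-temperature dye loading | assay system = stable human MrgX1 HEK293 cell line | input = fifteen thousand cells per well | signal = kinetic calcium dye fluorescence, Fluo-4 NW | dosing = compound delivered in addition one of three | read-out = B-scored fluorescence response ratio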
MrgX1 antagonist: antagonists of human MrgX1 receptor; Q96LB2; MRGX1-HEK293 calcium flux, Fluo-4, BAM8-22 antagonism; hits give low values; B-score at 10 µM; 310,000 tested, 1.3% active; AID 588676;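 active = calcium-response B-score plate-corrected more than 3 library SD below zero, starting fluorescence within 5 deviations, no agonist response on first addition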;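 also: peak minus trough fluorescence over baseline after final BAM8-22 challenge near maximal dose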
RGS4 pot: potentiators or activators of RGS4; HEK293 M3R/inducible RGS4, carbachol calcium flux Fluo4; hits give low values; B-score at 10 µM; 310,000 tested, 0.92% active; AID 463111;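 active = B-score of the integrated calcium signal more than 4 SD below the library mean, with starting fluorescence not abnormally high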;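 also: negative B-score means reduced calcium response which marks RGS4 activation or potentiation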
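Material: M3R-expressing HEK293 line, RGS4 induced by doxycycline | Schedule: Overnight RGS4 induction, 30 min dye load 37 °C, 20 min compound RT | Measured by: Fluo4 fluorescence kinetic imaging of calcium | Read-out: Integrated calcium ratio converted to B score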
RGS4 block: human RGS4 inhibition. HEK293 M3R/RGS4 inducible, Fluo-4 calcium flux; hits give high values; triggered by carbachol at its EC20. AID 463165. B-score at 10 µM. P49798. 310,000 tested, 0.45% active;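 active = B-score, a plate-corrected calcium signal, over three deviations above library mean, with baseline fluorescence within five deviations of library mean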;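 also: RGS4 expression induced by doxycycline in cells with stable M3 receptor; B-score is computed from the integrated fluorescence ratio over baseline after carbachol; higher B-score means a larger calcium signal and so more RGS4 inhibition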
Target sequence (P49798 whole entry, looked up): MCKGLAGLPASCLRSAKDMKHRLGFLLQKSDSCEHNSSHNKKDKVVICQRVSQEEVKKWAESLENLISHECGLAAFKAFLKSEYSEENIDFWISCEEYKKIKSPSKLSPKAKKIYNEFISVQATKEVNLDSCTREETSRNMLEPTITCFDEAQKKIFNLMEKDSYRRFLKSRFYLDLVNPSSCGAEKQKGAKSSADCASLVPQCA
MrgX1 PAM: human MrgX1 positive allosteric modulation, primary screen | Q96LB2 | 310,000 tested, 0.63% active | MrgX1-HEK293, Fluo-4 calcium flux, FDSS; hits give high values | B-score at 10 µM | AID 588675;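 active = plate-corrected calcium response at least 3 library SD above typical, normal starting fluorescence, not activating the receptor alone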;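 also: compound read alongside a low EC10 to EC30 dose of BAM8-22 agonist; peak minus trough fluorescence over baseline measured at the second addition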
Large screens that a line does not name were inactive.

O=C(NCC1CCCO1)c1cccc(S(=O)(=O)N2CCOCC2)c1 (stereo not given)	none
CCCCNC(=O)CCCCCn1c(=O)[nH]c2cc(C(=O)OC)ccc2c1=O	MrgX1 PAM 14
Cc1ccc(C(=O)NN2C(=O)/C(=C/c3cn(C)c4ccccc34)SC2=S)cc1	MrgX1 antagonist -4.8 (no result: RGS4 pot, RGS4 block)
Cc1cc(C(=O)Nc2ccccc2N2CCCCC2)no1	none
COc1cc(NC(=O)CN(C)CCOc2ccccc2)c(C)cc1[N+](=O)[O-]	none
COc1ccc(/C=N/NC(=S)Nc2ccccc2[N+](=O)[O-])cc1O	MrgX1 PAM 6.8
COc1ccccc1C(=O)Nc1ccnn1C1CCN(Cc2cnc(N(C)C)s2)CC1	none
CCCC1=NN2C(=N)/C(=C\c3ccc(SCc4ccco4)o3)C(=O)N=C2S1	MrgX1 ag 31.5
CCCOc1cccc(-c2cc(-c3n[nH]c(=S)n3CC)c3ccccc3n2)c1	RGS4 pot -8.5
COc1ccc(CNC(=O)CNC(=O)c2c(C)nn(C)c2Cl)cc1	none
COc1ccc([C@@H]2CC=C(C(=O)O)CN2S(=O)(=O)c2ccc(Cl)cc2)cc1	MrgX1 PAM 8 (no result: RGS4 pot, RGS4 block)
COc1ccc(OCC(=O)NNC(=S)NC(=O)C2CCCCC2)cc1	MrgX1 ag 50
CCCC[C@H]1COCCS(=O)(=O)N1Cc1ccc(Br)cc1	RGS4 pot -7.09
O=C(c1ccc(Cl)c([N+](=O)[O-])c1)N1CCCc2ccccc21	none
Cc1ccc(Cl)cc1N1CCN(c2cccc[n+]2C)CC1	RGS4 pot -7.35
CCCn1c(O)c(N=Nc2ccc3ccccc3n2)c2ccccc21	MrgX1 antagonist -4.79
O=C(Nc1ccc2c(c1)CCCN2C(=O)c1cccs1)c1c(F)cccc1Cl	none
O=C(c1ccc(Cl)c(NC2=NC3CS(=O)(=O)CC3S2)c1)N1CCN(c2ccccc2)CC1 (stereo not given)	none
COc1cccc(N2CC(NS(=O)(=O)c3cccnc3)CC2=O)c1 (stereo not given)	none
COc1cc(C=C(c2nc3ccccc3s2)c2nc3ccccc3s2)ccc1O	none
Cc1cc(NC(=O)c2ccco2)c(=O)n(Cc2cccc(C(F)(F)F)c2)c1	none
COc1ccc(OCC(=O)NNC(=O)c2cccc(S(=O)(=O)N(C)C)c2)cc1	none
CCCC1=NN2C(=N)/C(=C\c3cc(C)n(-c4cc(C)cc(C)c4)c3C)C(=O)N=C2S1	RGS4 pot -8.6
S=C(NCCC(c1ccccc1)c1ccccc1)Nc1ccc(Cl)cc1	RGS4 pot -7.9
CCc1ccc(NC(=O)C2CCCN2S(=O)(=O)c2ccc3c(c2)C(C)(C)C(=O)N3C)cc1 (stereo not given)	none
COc1ccc(-c2cc(C(=O)N3CCCCC3)c3ccccc3n2)cc1OC	none
CCOC(=O)c1cnc2c(C)cccc2c1NCCc1ccc(OC)c(OC)c1	RGS4 pot -7.4
CC(C)(C)OC(=O)N1CCC(c2c(C(=O)NCC3CCN(C4CCCC4)C3)cnn2-c2ccc(F)cc2)CC1 (stereo not given)	none
C=CCOc1ccc(/C=N/O)cc1Cl	none
CC1CC=C2C(C#N)=C(N)C(C#N)(C#N)C(c3cccs3)C2C1 (stereo not given)	MrgX1 antagonist -5.6
O=C(NCc1ccccn1)C(=O)NCC1OCCN1S(=O)(=O)c1ccc(F)cc1 (stereo not given)	none
COc1ccc(C(=O)NCC(=O)N/N=C(\C)Cc2ccccc2)cc1	MrgX1 PAM 7.02
Cc1cn([C@H]2C=C[C@@H](CO)O2)c(=O)[nH]c1=O	MrgX1 PAM 9.4
CCCN(Cc1ccc(N(C)C)cc1)CC1CC1	none
CCCCc1ccc(N=N/C(C(=O)Nc2ccccc2OC)=C(/C)O)cc1	MrgX1 antagonist -9.1
Cc1cc2ncn(-c3ncccc3[N+](=O)[O-])c2cc1C	MrgX1 ag 27.1
CC(Oc1ccc(Cl)cc1Cl)c1nc(-c2ccc(NC(=O)c3ccco3)cc2)no1 (stereo not given)	MrgX1 antagonist -4.97
COC(=O)CNC(=O)CSc1nnc(C)c(=O)[nH]1	none
CCOc1ccc(NS(=O)(=O)c2ccc(C(=O)NCC(c3cccs3)N3CCOCC3)cc2)cc1 (stereo not given)	MrgX1 antagonist -6.5
